These entries were drawn from the full list.
Apaf-1 act = human Apaf-1 activation. activity change, negative = activation, % at 20 µM. Apaf-1 apoptosome caspase-3 activation, DEVD-Rh110 fluorescence; hits give low values. 330,000 tested, 0.31% active. AID 489031;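 active means activity change at or below -40% at 20 µM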
Target sequence (O14727 whole entry, looked up): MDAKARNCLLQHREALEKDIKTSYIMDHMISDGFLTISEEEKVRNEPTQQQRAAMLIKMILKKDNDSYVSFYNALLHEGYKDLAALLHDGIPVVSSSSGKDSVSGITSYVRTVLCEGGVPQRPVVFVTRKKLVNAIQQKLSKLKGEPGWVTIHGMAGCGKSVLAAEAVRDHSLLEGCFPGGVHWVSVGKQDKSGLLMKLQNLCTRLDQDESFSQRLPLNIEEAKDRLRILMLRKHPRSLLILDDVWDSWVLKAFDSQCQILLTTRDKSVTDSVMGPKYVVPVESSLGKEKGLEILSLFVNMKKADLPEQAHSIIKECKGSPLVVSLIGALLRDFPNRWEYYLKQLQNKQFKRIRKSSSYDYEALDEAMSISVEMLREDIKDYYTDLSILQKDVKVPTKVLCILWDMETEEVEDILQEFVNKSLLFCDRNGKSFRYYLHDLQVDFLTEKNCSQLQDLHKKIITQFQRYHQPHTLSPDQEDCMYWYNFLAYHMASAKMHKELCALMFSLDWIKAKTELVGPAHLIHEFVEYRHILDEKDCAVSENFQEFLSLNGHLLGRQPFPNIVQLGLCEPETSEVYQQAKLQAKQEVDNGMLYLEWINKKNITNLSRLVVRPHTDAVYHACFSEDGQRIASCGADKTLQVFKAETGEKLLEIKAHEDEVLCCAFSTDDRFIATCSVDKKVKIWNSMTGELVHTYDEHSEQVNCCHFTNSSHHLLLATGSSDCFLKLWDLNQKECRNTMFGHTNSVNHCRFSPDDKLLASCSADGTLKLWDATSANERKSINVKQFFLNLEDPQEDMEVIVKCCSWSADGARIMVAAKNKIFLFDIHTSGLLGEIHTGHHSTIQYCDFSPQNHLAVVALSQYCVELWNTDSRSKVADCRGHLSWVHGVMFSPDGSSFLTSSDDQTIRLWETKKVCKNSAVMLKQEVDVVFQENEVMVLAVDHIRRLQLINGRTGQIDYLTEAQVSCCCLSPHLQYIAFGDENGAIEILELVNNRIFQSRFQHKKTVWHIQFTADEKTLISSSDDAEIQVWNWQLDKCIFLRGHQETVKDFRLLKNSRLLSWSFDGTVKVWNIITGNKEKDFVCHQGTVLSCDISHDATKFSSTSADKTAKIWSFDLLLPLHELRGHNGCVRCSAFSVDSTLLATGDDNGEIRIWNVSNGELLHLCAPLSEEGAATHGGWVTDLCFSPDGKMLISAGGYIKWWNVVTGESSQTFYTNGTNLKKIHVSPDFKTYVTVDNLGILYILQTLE
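system = biochemical Apaf-1 apoptosome reconstitution | buffer or medium = 20 mM HEPES pH 7.5 with CHAPS, BSA | also added = dATP and cytochrome c as apoptosome triggers, (Z-DEVD)2-Rh110 substrate | incubation = 30 min compound preincubation and 50 min reaction, both room temperature | measured by = fluorescence, 540 nm emission, 480 nm excitation | read-out basis = Caspase-3 cleavage activity downstream of Apaf-1 activation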
Rh110 interf act = Rh110 signal interference in Apaf-1 activator counter-screen; fluorescence interference (activity change), % at 20 µM, hits read low; Rh110 fluorescence interference, quenched caspase reaction, Ex480/Em540; 980 tested, under 10 active; shares compounds with Apaf-1 act;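 active means mean activity change at or below -40% when tested at 20 µM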
Apaf-1 act conf = Apaf-1 (human) activation, single-dose confirmed. shares compounds with Apaf-1 act. reconstituted apoptosome caspase-3 activity, DEVD-Rh110 fluorescence; hits give low values. activity change, negative = activation, % at 20 µM. 980 tested, 5% active. AID 504617;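 active means mean activity change at or below -40%, meaning activation of 40% or more, at 20 µM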
* hit, by the source's call; · = no result shown.

SMILES	Apaf-1 act	Rh110 interf act	Apaf-1 act conf
CC[C@@H](C)[C@@H]1CN([C@@H](C)CN2CCC[C@H]2CN2C(N)=NC[C@@H]2Cc2ccccc2)C(=N)N1CCc1ccc(Cl)c(Cl)c1	70.7	·	·
COC1=C(Nc2ccccc2OC)C(=O)c2ccccc2C1=O	54.5	·	·
O=C(NCc1ccc2c(c1)OCO2)Nc1cccc(Cl)c1	-45.3*	-4.0	9.5
O=C(CCNC(=O)c1ccc(Cl)cc1)NCCCN1CCOCC1	48.1	·	·
Cc1cc(-c2ccccc2C(=O)NC2CCCCC2)on1	-148.5*	9.3	7.6
CN[C@H]1CC[C@@H](c2ccc(Cl)c(Cl)c2)c2ccccc21	50.0	·	·
Cc1noc(C)c1COC(=O)C1COc2ccccc2O1 (stereo not given)	-72.6*	-6.3	12.0
CC(=O)N1CCN(c2ccc(NCc3ccc(-c4cccc(Cl)c4)o3)cc2)CC1	42.8	·	·
Cc1cc(NC(=O)c2cccc(S(=O)(=O)N3CCOCC3)c2)no1	-49.7*	2.4	9.1
O=C(c1ccccc1)[C@@H]1[C@@H](C(=O)c2ccc(F)cc2)[C@@]2(C(=O)Nc3ccccc32)[C@H]2c3ccccc3C=CN12	63.7	·	·
CCOc1ccc2nc(N(CCN(C)C)C(=O)c3ccc4c(c3)CCCC4)sc2c1	54.7	·	·
Cc1cc2cc(CNC(=O)Nc3ccc(Cl)c(Cl)c3)ccc2n1C	62.3	·	·
CCCCc1c(C)nn(-c2nnc3c4ccccc4n(CC)c3n2)c1C	46.8	·	·
COc1ccc(NC(=O)CC2Nc3cccc4cccc(c34)NC2=O)cc1 (stereo not given)	94.2	·	·
Cc1cc(NC(=O)CSCC(=O)Nc2ccc(C)c(C)c2)no1	53.7	·	·
COc1ccc(Oc2nnc(-c3ccc(C)cc3)c3ccccc23)cc1	-172.1*	9.8	14.0
Cc1ccc(C)c(NC(=O)CN(C)C(=O)c2cccc(S(=O)(=O)N3CCN(Cc4ccccc4)CC3)c2)c1	41.0	·	·
Cc1cccc(C(=O)NC2C(=O)NNC2c2ccc(Cl)cc2)c1 (stereo not given)	54.0	·	·
CCOC(=O)N1CCN(C(=O)C2CCN(S(=O)(=O)c3ccc(OCC)cc3)CC2)CC1	-164.4*	-2.6	18.4
Cc1cccc(-c2nnc3sc(-c4ccccc4C)nn23)c1	-48.6*	6.3	26.3
O=C(NCCCN1CCCCCC1)c1cc2c(=O)oc3ccccc3c2s1	40.5	·	·
Cc1c(C(=O)Nc2ccc(S(=O)(=O)N(C)C3CCN(C)CC3)cc2)oc2ccccc12	52.6	·	·
S=C(Nc1ccc2nsnc2c1)N1CCCC1	98.4	·	·
O=C(O)CCCN1C(=O)/C(=C/c2ccc(-c3nc4ccccc4s3)o2)SC1=S	-405.6*	10.7	-22.9
CC[C@@H](C)[C@@H]1CN([C@@H](CN2CCC[C@H]2CN2C(N)=NC[C@H]2C(C)C)C(C)C)C(=N)N1CCc1ccc(Cl)c(Cl)c1	51.0	·	·
SMILES	Apaf-1 act	Rh110 interf act	Apaf-1 act conf
O=C1C(NS(=O)(=O)c2cccs2)=C(N2CCN(c3cccc(Cl)c3)CC2)C(=O)c2ccccc21	57.8	·	·
N#Cc1c(N)n(CCOC(=O)c2cccc(Br)c2)c2nc3ccccc3nc12	45.9	·	·
CCc1ccccc1NC(=O)CCS(=O)(=O)c1ccc(OC)cc1	-117.4*	-0.3	-3.5
CCCCn1c(NC(=O)c2ccccc2Cl)c(C#N)c2nc3ccccc3nc21	92.7	·	·
CCCCCn1c(N2CCC(Cc3ccccc3)CC2)nc2c1c(=O)[nH]c(=O)n2C	45.8	·	·
O=C1c2ccccc2-c2nnc(-c3ccc(F)cc3)cc21	78.2	·	·
CCN(c1ccccc1)S(=O)(=O)c1ccc(Cl)c(NC(=O)CN2CCN(C)CC2)c1	51.5	·	·
CC(=O)C1=C(c2cccc([N+](=O)[O-])c2)N(C(C)=O)n2c(C)nnc2S1	43.9	·	·
O=C(NCCc1ccccc1)C1CCCN1C(=O)Nc1ccc(F)cc1 (stereo not given)	-43.2*	5.7	11.8
CCn1c(SCC(=O)OC(C)C)nnc1-c1ccccc1	-76.1*	-1.2	6.7
C=C[C@@H]1CN2CCC1C[C@@H]2[C@@H](O)c1ccnc2ccc(OC)cc12 (stereo not given in full)	0.9	·	·
N#Cc1c(NCCCO)nc(NCc2ccccc2)c2c1CCN(Cc1ccccc1)C2	69.0	·	·
Cc1cc2nn(-c3ccc(Cl)cc3)nc2cc1N	49.5	·	·
CCN1CCN(CCNC(=O)c2ccc3nc(-c4cccc(C)c4)c(-c4cccc(C)c4)nc3c2)CC1	47.5	·	·
CC(=O)Nc1ccc(NC(=O)C2CCCN2C(=O)Nc2ccc(F)cc2)cc1 (stereo not given)	-208.1*	4.2	14.6
CCCCOc1ccc(C(=O)NCC(=O)NCC(c2cccs2)N2CCOCC2)cc1 (stereo not given)	41.4	·	·
Cc1ccc(NC2=CC(=O)C(=O)c3ccccc32)c(C)c1	86.6	·	·
CC(=O)OCCCNc1cc(SCc2ccco2)c2nonc2c1[N+](=O)[O-]	73.8	·	·
CC(/C=C/c1ccc2c(c1)OCO2)=N/NC(=O)c1ccncc1	-41.6*	-3.9	4.3
COc1ccc(C[C@H]2CN3C(=NC[C@@H]3Cc3ccccc3)N2CCNC(=O)CCC2CCCCC2)cc1	51.7	·	·
CC1=CC(C)(C)N2C(=O)C(=Nc3ccc(O)cc3)c3cccc1c32	90.2	·	·
O=C(Nc1cccc(-n2cnnn2)c1)c1ccc(C(F)(F)F)cc1	-67.2*	4.0	-0.1
COc1ccc(C(=O)/C=C/Nc2cc(C)ccn2)cc1	-165.0*	-2.6	16.2
CCOc1cc(NCc2ccccc2)c2ncn(C(C)C)c2c1	41.7	·	·
O=C(C1CC(=O)N(c2ccc3c(c2)OCCO3)C1)N1CCCC(C(F)(F)F)C1 (stereo not given)	-44.8*	4.7	2.3
SMILES	Apaf-1 act	Rh110 interf act	Apaf-1 act conf
COc1ccc(CN=Cc2[nH]c3ccc(Br)c(Cl)c3c2O)cc1	44.7	·	·
CCS(=O)(=O)c1nc(S(=O)(=O)c2ccc(Cl)cc2)c(N2CCc3ccccc3C2)s1	-406.2*	-1.6	11.0
N#Cc1cc2ccc(N3CCOCC3)cc2cc1C#N	82.2	·	·
COc1ccc(/C=C/C(=O)NC(=S)Nc2ccc(S(N)(=O)=O)cc2)cc1	-79.8*	-1.7	14.3
CC1=NN(c2ccc(C(=O)O)c(N)c2)C(=O)C1	62.1	·	·
N#Cc1c2c(c(-n3cnc4ccccc43)n3c1nc1ccccc13)CCC2	44.9	·	·
COc1ccc(C(=O)Nn2cnc3scc(-c4cccs4)c3c2=O)c(O)c1	-391.3*	1.8	20.9
Cc1cccc(NC(=S)NCc2ccc3c(c2)cc(C)n3C)c1C	65.6	·	·
C=CCC[C@@H](Cc1ccc(F)cc1)C(=O)OC[C@@H]1CCCN1C(=O)[C@@H](CC=C)CC(=O)N(CCO)Cc1ccccc1	48.2	·	·
COc1ccc(-c2cc(C)no2)cc1S(=O)(=O)NCCc1ccco1	-382.3*	5.3	-0.9
CCOc1ccc(NC(=O)CN(C)C(=O)c2ccccc2OCc2c(C)noc2C)cc1OCC	57.3	·	·
OC(c1cc(C(F)(F)F)nc2c(C(F)(F)F)cccc12)C1CCCCN1 (stereo not given)	48.2	·	·
CC(C)=CCC/C(C)=C/CNC(=O)C[C@H]1C[C@H](C(=O)N2CCOCC2)[C@@]2(C)c3[nH]c4cc(-c5ccco5)ccc4c3CCN2C1=O	44.4	·	·
O=C(/C=C/c1ccc(-c2ccccc2[N+](=O)[O-])o1)c1ccc(Br)cc1	48.8	·	·
Cn1c(CCN2CCCCC2)nc2cc(NC(=O)COc3ccccc3)ccc21	52.6	·	·
